# From ChEMBL document CHEMBL1151198, “A new antimalarial quassinoid from Simaba orinocensis” (J Nat Prod, 2004)
# Calls of active or inactive are those of the source. No cut-off for these calls is given here.
# Experiments:
# RAW264.7 [1] = assay: Inhibition of iNOS production in LPS-activated mouse RAW264.7 cells after 20 hrs; type: functional, cell-based; conditions: RAW264.7, 20 h
# Summary of the method: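 iNOS assay in RAW 264.7 cells, with L-NMMA, APDC and dexamethasone as reference inhibitors. IC50 in µg/mL, mean ± SEM of three determinations.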
# [2] = Specific index, ratio of IC50 for mouse RAW264.7 to IC50 for iNOS production in mouse RAW264.7
# Summary of the method: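 Index calculated as the MTT IC50 in RAW 264.7 cells divided by the iNOS IC50 in the same cells.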
# RAW264.7 [3] = assay: Cytotoxicity against mouse RAW264.7 cells after 2 days by MTT assay; type: cell-based; conditions: RAW264.7, 48 h
# Summary of the method: (§1)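 MTT viability assay, run on CHO-ICAM-1 cells and, separately, on RAW 264.7 cells. IC50 in µg/mL, mean ± SEM of three determinations.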
# Leishmania donovani = assay: Antileishmanial activity against Leishmania donovani promastigotes after 48 hrs by alamar blue assay; type: functional, organism-based
# Vero = assay: Cytotoxicity against african green monkey kidney Vero cells; type: cell-based; conditions: Chlorocebus sabaeus
# Plasmodium falciparum [4] = assay: Antimalarial activity against chloroquine-resistant Plasmodium falciparum W2 by LDH assay; type: functional, organism-based
# [5] = molecular target: Intercellular adhesion molecule (ICAM-1), Integrin alpha-L/beta-2 (Homo sapiens) (UniProt P20701+P05362+P05107); assay: Inhibition of LFA1/ICAM1-mediated HL60 cell aggregation; type: cell-based; conditions: HL-60
# Summary of the method: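 Primary screen for LFA-1/ICAM-1-mediated cell aggregation run together with an XTT cell-proliferation read-out. Aggregation potency is reported as a minimum inhibitory concentration in µg/mL.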
# SK-MEL = assay: Cytotoxicity against human SK-MEL cells after 48 hrs by neutral red staining; type: functional, cell-based
# Summary of the method: (§2)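 Human tumour lines: SK-MEL (malignant melanoma), KB (epidermal carcinoma), BT-549 (ductal carcinoma) and SK-OV-3 (ovary carcinoma). Compounds tested up to a maximum of 10 µg/mL, with doxorubicin as reference. IC50 given in µg/mL as mean ± SEM of three determinations.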
# HeLa [6] = assay: Inhibition of protein synthesis in human HeLa cells assessed as translation at 2 uM by [35S]methionine metabolic labeling study; type: functional; design: scale not given: the % may be the effect or the level left
# HL-60 = assay: Cytotoxicity against human HL60 cells by XTT assay; type: cell-based
# Summary of the method: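 XTT proliferation read-out combined with the primary assay for inhibitors of LFA-1/ICAM-1-mediated cell aggregation. IC50 in µg/mL, mean ± SEM of three determinations.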
# [7] = Selectivity index, ratio of IC50 for african green monkey (Cercopithecus aethiops) Vero cells to IC50 for chloroquine-resistant Plasmodium falciparum W2; type: toxicity, cell-based; conditions: read-out: Ratio IC50
# BT-549 = assay: Cytotoxicity against human BT549 cells after 48 hrs by neutral red staining; type: functional, cell-based; conditions: BT-549, 48 h; summary of the method: as §2
# [8] = Specific index, ratio of IC50 for human HL60 cells to MIC for LFA1/ICAM1; type: functional, HL-60
# Summary of the method: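 Index calculated as XTT-assay IC50 (µg/mL) divided by the MIC from the LFA-1/ICAM-1-mediated aggregation primary screen (µg/mL). XTT IC50 values are given as mean ± SEM of three determinations.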
# [9] = Inhibition of protein biosynthesis in mouse Krebs cells assessed as renilla luciferase activity at 10 uM after 1 hr by translation assay relative to control; type: functional
# Summary of the method: (§3)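 In vitro Krebs cell translation system read by firefly and renilla luciferase. Compounds at 10 or 2 µM; anisomycin 10 µM as reference and 0.5% DMSO as vehicle control. Values are average luciferase activity relative to control.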
# KB = assay: Cytotoxicity against human KB cells after 48 hrs by neutral red staining; type: functional, cell-based; summary of the method: as §2
# [10] = molecular target: Intercellular adhesion molecule (ICAM-1), Integrin alpha-L/beta-2 (Homo sapiens, UniProt P05107+P05362+P20701); assay: Inhibition of LFA1/ICAM1-mediated adhesion of HL60 cells to CHO-ICAM1 cells; type: cell-based, HL-60
# Summary of the method: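 Secondary LFA-1/ICAM-1-mediated adhesion assay using HL-60 cells and CHO-ICAM-1 cells, with cytochalasin B as standard. IC50 in µg/mL, mean ± SEM of three determinations.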
# [11] = Inhibition of protein biosynthesis in mouse Krebs cells assessed as firefly luciferase activity at 10 uM after 1 hr by translation assay relative to control; type: functional; summary of the method: as §3
# HeLa [12] = assay: Inhibition of translation in human HeLa cells at 10 uM by 35S-methionine metabolic labeling study; type: functional, cell-based
# Plasmodium falciparum [13] = assay: Antimalarial activity against chloroquine-sensitive Plasmodium falciparum D6 by LDH assay; type: functional, organism-based
# SK-OV-3 = assay: Cytotoxicity against human SKOV3 cells after 48 hrs by neutral red staining; type: functional, cell-based; conditions: SK-OV-3, 48 h; summary of the method: as §2
# [14] = Selectivity index, ratio of IC50 for african green monkey (Cercopithecus aethiops) Vero cells to IC50 for chloroquine-sensitive Plasmodium falciparum D6; type: toxicity, cell-based; conditions: read-out: Ratio IC50
# CHO = assay: Cytotoxicity against CHO cells transfected with ICAM1 by MTT assay; type: cell-based; conditions: Cricetulus griseus; summary of the method: as §1
# [15] = Inhibition of protein biosynthesis in mouse Krebs cells assessed as renilla luciferase activity at 2 uM after 1 hr by translation assay relative to control; type: functional; summary of the method: as §3
# [16] = Inhibition of protein biosynthesis in mouse Krebs cells assessed as firefly luciferase activity at 2 uM after 1 hr by translation assay relative to control; type: functional; summary of the method: as §3
# HeLa [17] = assay: Inhibition of protein synthesis in human HeLa cells at 2 uM by [35S]methionine metabolic labeling study; type: functional
# HeLa [18] = assay: Inhibition of translation in human HeLa cells at 2 uM by 35S-methionine metabolic labeling study; type: functional, cell-based
# [19] = Specific index, ratio of IC50 for CHO cells to IC50 for LFA1/ICAM1
# Summary of the method: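 Ratio of the MTT IC50 against CHO-ICAM-1 cells to the IC50 from the secondary LFA-1/ICAM-1-mediated adhesion assay, in which HL-60 cells adhere to CHO-ICAM-1 cells. IC50 values are in µg/mL, as mean ± SEM of three determinations.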
# Intercellular adhesion molecule (ICAM-1), Integrin alpha-L/beta-2, sequence (P20701 whole entry): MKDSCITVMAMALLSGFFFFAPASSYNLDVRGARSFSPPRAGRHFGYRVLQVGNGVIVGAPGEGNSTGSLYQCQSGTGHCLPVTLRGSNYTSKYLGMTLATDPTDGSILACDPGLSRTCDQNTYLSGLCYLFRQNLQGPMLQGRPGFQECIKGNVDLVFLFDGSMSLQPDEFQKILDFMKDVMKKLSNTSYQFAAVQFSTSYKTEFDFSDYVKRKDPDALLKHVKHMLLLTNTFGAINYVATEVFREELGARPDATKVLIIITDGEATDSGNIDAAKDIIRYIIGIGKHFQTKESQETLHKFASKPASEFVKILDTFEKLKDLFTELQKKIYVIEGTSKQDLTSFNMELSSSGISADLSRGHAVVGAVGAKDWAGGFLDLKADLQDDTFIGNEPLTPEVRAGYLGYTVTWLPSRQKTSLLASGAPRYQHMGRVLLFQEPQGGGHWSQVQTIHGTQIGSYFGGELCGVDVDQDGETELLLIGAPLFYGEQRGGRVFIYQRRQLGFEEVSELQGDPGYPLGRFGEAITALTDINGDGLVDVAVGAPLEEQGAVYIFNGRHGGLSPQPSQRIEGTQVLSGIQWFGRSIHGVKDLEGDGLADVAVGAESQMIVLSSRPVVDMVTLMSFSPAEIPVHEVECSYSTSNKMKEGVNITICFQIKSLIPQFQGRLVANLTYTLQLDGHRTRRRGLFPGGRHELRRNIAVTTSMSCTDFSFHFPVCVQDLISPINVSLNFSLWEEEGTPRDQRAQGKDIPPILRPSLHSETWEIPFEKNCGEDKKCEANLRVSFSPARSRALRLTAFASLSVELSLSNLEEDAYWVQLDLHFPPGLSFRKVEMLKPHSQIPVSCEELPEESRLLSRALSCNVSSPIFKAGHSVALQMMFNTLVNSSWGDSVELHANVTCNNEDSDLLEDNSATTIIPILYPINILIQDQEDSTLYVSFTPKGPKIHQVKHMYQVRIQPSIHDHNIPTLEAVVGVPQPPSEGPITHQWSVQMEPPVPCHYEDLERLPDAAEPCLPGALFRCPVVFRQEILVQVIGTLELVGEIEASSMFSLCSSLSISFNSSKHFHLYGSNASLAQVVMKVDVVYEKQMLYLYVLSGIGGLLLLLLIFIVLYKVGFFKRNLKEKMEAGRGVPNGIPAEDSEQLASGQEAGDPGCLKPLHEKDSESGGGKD
# Intercellular adhesion molecule (ICAM-1), Integrin alpha-L/beta-2, sequence (P05362 whole entry): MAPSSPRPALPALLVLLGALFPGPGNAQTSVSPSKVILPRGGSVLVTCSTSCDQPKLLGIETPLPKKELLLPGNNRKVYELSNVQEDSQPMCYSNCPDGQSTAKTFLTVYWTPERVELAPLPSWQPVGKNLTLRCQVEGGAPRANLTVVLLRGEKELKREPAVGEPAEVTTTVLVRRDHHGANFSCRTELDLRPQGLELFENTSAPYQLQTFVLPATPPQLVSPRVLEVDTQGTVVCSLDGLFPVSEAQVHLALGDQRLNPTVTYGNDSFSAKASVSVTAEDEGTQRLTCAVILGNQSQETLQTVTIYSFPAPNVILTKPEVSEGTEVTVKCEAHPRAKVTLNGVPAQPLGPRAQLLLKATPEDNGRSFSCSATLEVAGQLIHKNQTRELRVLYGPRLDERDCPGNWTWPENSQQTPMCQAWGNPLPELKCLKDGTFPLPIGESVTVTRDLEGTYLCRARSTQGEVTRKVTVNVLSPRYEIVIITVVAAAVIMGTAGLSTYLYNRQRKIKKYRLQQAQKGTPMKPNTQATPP
# Intercellular adhesion molecule (ICAM-1), Integrin alpha-L/beta-2, sequence (P05107 whole entry): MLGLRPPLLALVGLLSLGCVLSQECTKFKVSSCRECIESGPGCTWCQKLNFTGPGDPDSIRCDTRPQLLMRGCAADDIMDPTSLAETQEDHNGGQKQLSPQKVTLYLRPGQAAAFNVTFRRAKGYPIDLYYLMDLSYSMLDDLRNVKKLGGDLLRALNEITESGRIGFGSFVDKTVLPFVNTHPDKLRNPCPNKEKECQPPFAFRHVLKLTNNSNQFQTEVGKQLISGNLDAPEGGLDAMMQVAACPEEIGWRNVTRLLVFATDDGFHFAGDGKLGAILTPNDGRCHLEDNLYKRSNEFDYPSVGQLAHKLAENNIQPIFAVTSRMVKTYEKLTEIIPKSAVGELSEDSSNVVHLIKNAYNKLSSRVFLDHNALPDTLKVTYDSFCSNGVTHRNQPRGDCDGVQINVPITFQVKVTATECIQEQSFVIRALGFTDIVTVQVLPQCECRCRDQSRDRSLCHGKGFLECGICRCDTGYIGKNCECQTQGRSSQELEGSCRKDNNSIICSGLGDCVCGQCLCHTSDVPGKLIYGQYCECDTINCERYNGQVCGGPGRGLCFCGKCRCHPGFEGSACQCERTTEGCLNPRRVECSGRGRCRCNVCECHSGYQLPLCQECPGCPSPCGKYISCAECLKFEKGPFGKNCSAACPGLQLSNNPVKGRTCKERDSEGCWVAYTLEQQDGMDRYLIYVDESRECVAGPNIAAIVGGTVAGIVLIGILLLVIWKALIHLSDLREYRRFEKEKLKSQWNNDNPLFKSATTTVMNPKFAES
Compound,IC50 (RAW264.7 [1]) [µg/mL],Ratio [2],IC50 (RAW264.7 [3]) [µg/mL],IC50 (Leishmania donovani) [µg/mL],IC90 (Leishmania donovani) [µg/mL],IC50 (Vero) [µg/mL],IC50 (Plasmodium falciparum [4]) [µg/mL],MIC [5] [µg/mL],Activity (HeLa [6]) [%],IC50 (HL-60) [µg/mL],selectivity ratio [7],Ratio [8],Activity [9],IC50 [10] [µM],Activity [11],Activity (HeLa [12]),IC50 (Plasmodium falciparum [13]) [µg/mL],selectivity ratio [14],IC50 (CHO) [µg/mL],Activity [15],other results
"N.S=C(S)N1CCCC1 [PYRROLIDINE DITHIOCARBAMIC ACID, AMMONIUM SALT]",21,<0.02,< 0.4,–,–,–,–,–,–,–,–,–,–,–,–,–,–,–,–,–,–
N=C(N)c1ccc(OCCCCCOc2ccc(C(=N)N)cc2)cc1 [PENTAMIDINE],–,–,–,1.6,3.5,–,–,–,–,–,–,–,–,–,–,–,–,–,–,–,–
C[C@@H]1C[C@H]2[C@@H]3CCC4=CC(=O)C=C[C@]4(C)[C@@]3(F)[C@@H](O)C[C@]2(C)[C@@]1(O)C(=O)CO [DEXAMETHASONE],36,0.69,> 25,–,–,–,–,–,–,–,–,–,–,–,–,–,–,–,–,–,–
CCN(CC)CCCC(C)Nc1ccnc2cc(Cl)ccc12 (configuration not stated) [CHLOROQUINE],–,–,–,–,–,> 10,–,–,–,–,–,–,–,–,–,–,–,–,–,–,–
CC[C@@H](C)C(=O)O[C@H]1C(=O)O[C@@H]2C[C@H]3C(C)=C[C@H](O)[C@@H](O)[C@]3(C)[C@H]3[C@@H](O)[C@@H](O)[C@]4(C)OC[C@]32[C@@H]14,6.5,0.6,4.2,25,> 50,10,0.00853,0.26,3.5,0.7,1180,2.7,0.09,> 52,0.05,Active,0.00327,3060,2.5,0.57,IC50 (SK-MEL): 1.9 µg/mL; IC50 (BT-549): 1.7 µg/mL; IC50 (KB): 1.9 µg/mL; IC50 (SK-OV-3): 0.8 µg/mL; Activity [16]: 0.35; inhibition at 2 µM (HeLa [17]): 96.5%
C[C@@H]1[C@H](O)[C@@H](C)/C=C/C=C/C=C/C=C/C=C/C=C/C=C/[C@H](O[C@@H]2O[C@H](C)[C@@H](O)[C@H](N)[C@@H]2O)C[C@@H]2O[C@](O)(C[C@@H](O)C[C@@H](O)[C@H](O)CC[C@@H](O)C[C@@H](O)CC(=O)O[C@H]1C)C[C@H](O)[C@H]2C(=O)O [AMPHOTERICIN B],–,–,–,1.1,2.1,–,–,–,–,–,–,–,–,–,–,–,–,–,–,–,–
CC[C@@H](C)C(=O)O[C@H]1C(=O)O[C@@H]2C[C@H]3C(C)=CC(=O)[C@@H](O)[C@]3(C)[C@H]3[C@@H](OC(C)=O)[C@H](OC(C)=O)[C@]4(C)OC[C@]32[C@@H]14,23,1,24,> 50,> 50,> 23.8,1.7,20.8,100,40,> 14,1.9,0.52,> 44.4,0.42,inactive,3.2,> 7.4,39,0.87,IC50 (SK-MEL): > 10 µg/mL; IC50 (BT-549): > 10 µg/mL; IC50 (KB): > 10 µg/mL; Activity (HeLa [18]): inactive; IC50 (SK-OV-3): > 10 µg/mL; Activity [16]: 1.34; inhibition at 2 µM (HeLa [17]): 0%
CC[C@@H](C)C(=O)O[C@H]1C(=O)O[C@@H]2C[C@H]3C(C)=C[C@H](OC(C)=O)[C@@H](OC(C)=O)[C@]3(C)[C@H]3[C@@H](O)[C@@H](OC(C)=O)[C@]4(C)OC[C@]32[C@@H]14,–,–,–,> 50,> 50,10,> 4.76,–,100,–,–,–,1.03,–,1.02,inactive,> 4.76,–,–,1.14,Activity (HeLa [18]): inactive; Activity [16]: 0.87; inhibition at 2 µM (HeLa [17]): 0%
C[C@@H]1CC[C@H]2[C@@H](C)C(=O)O[C@@H]3O[C@@]4(C)CC[C@@H]1[C@]32OO4 [ARTEMISININ],–,–,–,36,> 50,> 10,0.0085,–,–,–,> 1180,–,–,–,–,–,–,> 699,–,–,–
C=C1[C@@H](C)[C@H]2[C@H](Cc3ccccc3)NC(=O)[C@]23OC(=O)/C=C/[C@H](O)CCC[C@@H](C)C/C=C/[C@H]3[C@@H]1O [CYTOCHALASIN B],5.6,1.1,6.5,–,–,–,–,2.3,–,40,–,17.2,–,14.8,–,–,–,–,0.26,–,Ratio [19]: 0.04
